Measurements reported in PubChem BioAssay AID504382 (The Scripps Research Institute Molecular Screening Center, 2011).
In all, about 2,500 compounds went through this assay and about 460 (18%) were called active.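 Rule for the calls: active = mean activation above a cutoff of low control average plus 3 SD from the earlier screen (cut at about 12% in these data); inactive = the rest.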 Only a sample is shown.

Experiment: compound fluorescence interference without thin filaments, confirmation, artefact control for cardiac RTF calcium sensitizer project, biochemical (AID 504382)
Conditions: IANBD fluorescence interference counterscreen, buffer, EC20 Ca2+; at 7.2 µM; active compounds read high; scaled: EC20 calcium 0, EC100 calcium 100
How it was run: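 Doses – one dose of 7.2 µM, 0.7% DMSO · Buffer or medium – MOPS/KCl/MgCl2/EGTA/NTA/DTT buffer, pH 7.2 · Probe or stimulus – Ca2+ fixed at EC20, 0.472 mM · Measured by – fluorescence intensity, excitation 480 nm, emission 540 nm · Read-out – fluorescence interference versus control range · Timing – 15 min compound exposure at 25 °C · Replication – triplicate wells per compound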

Row | SMILES | fluorescence artifact activation
1 | COc1ccc(C(=O)c2sc3nc(C)cc(-c4cccs4)c3c2N)cc1OC | 0.66% (inactive)
2 | NS(=O)(=O)c1cccc(NC(=O)CCc2ccc(S(=O)(=O)N3CCOCC3)cc2)c1 | 31.3% (active)
3 | CCc1nc(Nc2ccc(O)cc2)c2oc3ccccc3c2n1 | 20.3% (active)
4 | COC(=O)CCN(C(=O)c1ccc([N+](=O)[O-])cc1)c1ccccn1 | 4.76% (inactive)
5 | COc1ccc(/C(C)=N/N2C(=O)c3ccccc3NC2c2ccc(O)c(OC)c2)cc1 (stereo unspecified) | 0.69% (inactive)
6 | COc1ccc2c(c1)c(/C=C/c1cc[n+](C)cc1)cn2C | 0.08% (inactive)
7 | Cc1cc(C)c(C(N)=O)c(Nc2ccc(F)cc2)n1 | 0.09% (inactive)
8 | CN(/N=C/c1ccc(-c2ccc([N+](=O)[O-])cc2)o1)c1ccccc1 | 9.54% (inactive)
9 | Nc1c(S(=O)(=O)c2ccccc2)c2nc3ccccc3nc2n1Cc1ccco1 | 22.8% (active)
10 | CN(C)c1ccc(/C=C/c2nc3ccccc3c(=O)n2-c2ccc(C(=O)O)cc2)cc1 | 0.13% (inactive)
11 | O=[N+]([O-])c1ccc(NN=Cc2cccc3ccccc23)nc1 | 7.52% (inactive)
12 | CCN(CC)S(=O)(=O)c1ccc2[nH]c(=O)[nH]c2c1 | 0.38% (inactive)
13 | Cc1ccc(N=Nc2c(O)[nH]c3ccc(F)cc23)cc1 | 6.29% (inactive)
14 | N#C/C(=C/c1ccc(N2CCOCC2)o1)c1ccc(Cl)cc1 | 0% (inactive)
15 | Cc1cnc(C(=O)Nc2nnc(SCc3c(Cl)cccc3Cl)s2)cn1 | 1.18% (inactive)
16 | CCOc1nc(OCC)c2[nH]c(C(=O)O)c(Br)c2n1 | 0.34% (inactive)
17 | Cc1ccccc1N1C(=O)c2cccc3c(N(C)CCO)ccc(c23)C1=O | -0.04% (inactive)
18 | COc1ccc(-n2nc3c(N4CCC(C(=O)N5CCC(C)CC5)CC4)nnc(C)c3c2C)cc1 | 0.01% (inactive)
19 | O=C(NCc1cccc(C(F)(F)F)c1)c1cccc(S(=O)(=O)NCc2ccccc2)c1 | 0.02% (inactive)
20 | O=C(Nc1cc2c3c(c1)CC(=O)N3CCC2)C1CC1 | 0.03% (inactive)
21 | CCN1C(=O)/C(=C/C=C2/SCCN2C)SC1=S | 10.2% (inactive)
22 | C=CCOc1ccn(C)c(=O)n1 | 2.39% (inactive)
23 | O=C(COC(=O)C1CCC1)NCc1ccccc1 | 82.9% (active)

Row | SMILES | fluorescence artifact activation
24 | CC(C)(C)c1ccc(C(=O)N/C(=C\c2cccs2)C(=O)NCc2ccco2)cc1 | 0.07% (inactive)
25 | Cc1noc(C)c1S(=O)(=O)N(C)C[C@H]1Oc2ccc(NC(=O)CCC(F)(F)F)cc2C(=O)N([C@H](C)CO)C[C@@H]1C | 0.08% (inactive)
26 | O=c1c2ccccc2cnn1Cc1n[nH]c(=S)n1-c1ccccc1Cl | 2.78% (inactive)
27 | OCC[n+]1ccc(/C=C/c2c[nH]c3ccccc23)cc1 | 0% (inactive)
28 | COc1ccc(CN2CCN(C(=O)c3ccccc3F)CC2)c(OC)c1OC | 14.3% (active)
29 | CC(C(=O)c1ccc(Br)cc1)[n+]1cccc2ccccc21 (stereo unspecified) | 11.8% (active)
30 | CCN(CC)c1ccc(-c2sc(Nc3ccccc3)n[n+]2-c2ccc(F)cc2)cc1 | 3.87% (inactive)
31 | CCOC(=O)c1cnc2c(C)c(Cl)ccc2c1N1CCOCC1 | 28.3% (active)
32 | CCOC(=O)CNc1ccc2c(c1)OCO2 | 2.35% (inactive)
33 | O=C(C1=NN(c2ccccc2)C2C(=O)N(c3ccccc3Cl)C(=O)C12)c1ccccc1 (stereo unspecified) | 1.06% (inactive)
34 | CN(Cc1ccccc1)C(=O)N1CCOCC1 | 0.11% (inactive)
35 | CN(C)c1ccc(N=Cc2nc(-c3ccccc3)oc2O)cc1 | 7.65% (inactive)
36 | COc1ccc(/C=N/NC(=O)c2cccnc2)cc1CN1CCOCC1 | 6.25% (inactive)
37 | CC(C)(C)c1ccc(C(=O)Nc2cccc3ncccc23)cc1 | 0.15% (inactive)
38 | O=[N+]([O-])c1ccc(N2N=C(c3ccccc3)CC2c2ccccc2O)cc1 (stereo unspecified) | 47.5% (active)
39 | Cc1ccc(C)c(C(=O)CSc2n[nH]c(C(C)C)n2)c1 | 18.7% (active)
40 | O=C1CCC(=O)N(O)CCCCCNC(=O)CCC(=O)N(O)CCCCNC(=O)CCC(=O)N(O)CCCCCN1 | -0.06% (inactive)
41 | COc1cc([N+](=O)[O-])ccc1NC(=O)COC(=O)c1n[nH]c2ccccc12 | 0.03% (inactive)
42 | COc1cccc2c1C(=O)c1c(O)c3c(c(O)c1C2=O)CC(O)(C(C)=NNC(=O)c1ccc(Cl)c(Cl)c1)CC3OC1CC(N)C(O)C(C)O1 (stereo unspecified) | 0.12% (inactive)
43 | CN(C)C=NC(=O)c1cc(C(=O)c2ccccc2Cl)c[nH]1 | 0.08% (inactive)
44 | C[C@@H](NC(=O)c1ncn(C)c1C(=O)N[C@H](C)c1ccccc1)c1ccccc1 | 0% (inactive)
45 | COc1cccc(C(=O)NC2CC3CCCC(C2)N3CC(=O)Nc2ccc(N(C)C)cc2)c1 (stereo unspecified) | 3.62% (inactive)
46 | CCOc1ccc(-c2ncncc2-c2ccccc2OC)c(O)c1 | 0.08% (inactive)

Row | SMILES | fluorescence artifact activation
47 | CSc1nc(C)nc(N/C=C(\C#N)S(=O)(=O)c2ccccc2Cl)n1 | 0.27% (inactive)
48 | CCOC(=O)N1CCC(NC(=O)c2cccs2)CC1 | -0.01% (inactive)
49 | C=CCn1c(C)c(/C=C/c2cc[n+](C)cc2)c2ccccc21 | 8.02% (inactive)
50 | NS(=O)(=O)c1ccc(NCc2c(F)cccc2Cl)cc1 | 24.7% (active)
51 | CC(=O)NN1C(=O)/C(=C\c2ccc(O)cc2)SC1=S | 0.69% (inactive)
52 | Nc1ccc2nc3c(=O)[nH]c(=S)[nH]c3nc2c1 | 6.07% (inactive)
53 | CCn1c(C)c(CCC(=O)O)c(=O)n2nc(-c3ccccc3OC)cc12 | 0.2% (inactive)
54 | Cc1cc(=O)n2nc(N3CCCC3C(=O)Nc3ccc(C(C)C)cc3)sc2n1 (stereo unspecified) | 166% (active)
55 | COc1cccc2c1OC1(C)CC2NC(=O)N1Cc1ccccc1 (stereo unspecified) | 1.11% (inactive)
56 | C=CCn1c(COc2cccc(C)c2)nnc1SCn1nnc2ccccc2c1=O | 0.03% (inactive)
57 | C[C@H](CO)N1C[C@H](C)[C@@H](CN(C)C(=O)Nc2ccccc2)Oc2ccc(NC(=O)Nc3ccc4c(c3)OCO4)cc2C1=O | -0.07% (inactive)
58 | CCCCN(Cc1ccccc1)S(=O)(=O)c1ccc2c(c1)n(C)c(=O)c(=O)n2C | 0.08% (inactive)
59 | O=[N+]([O-])c1ccc(N(c2ccccc2)c2ccccc2)cc1 | 2.48% (inactive)
60 | CCCN(CCC)S(=O)(=O)c1ccc(C(=O)OCCN2C(=O)c3cccc4c(N5CCOCC5)ccc(c34)C2=O)cc1 | 4.63% (inactive)
61 | COc1ccccc1NCC(=O)NC(=O)NC1CCCCC1 | 0.02% (inactive)
62 | COc1ccc(C2C(C(=O)c3ccccc3)N3c4ccccc4C=CC3C2[N+](=O)[O-])cc1 (stereo unspecified) | 10.3% (inactive)
63 | COc1cc2cc(CN(Cc3cccnc3)C(=O)NCc3ccccc3)c(=O)[nH]c2cc1OC | 116% (active)
64 | COc1ccccc1NC(=O)/C=C/C(=O)O | 0.29% (inactive)
65 | CCCn1c(N2CCN(CC(=O)c3c[nH]c4ccccc34)CC2)nc2c1c(=O)[nH]c(=O)n2C | 0.12% (inactive)
66 | N#C/C(=C/c1ccc(N2CCOCC2)o1)C(=O)NC1CCCCC1 | -0.06% (inactive)
67 | O=C(NCc1ccco1)c1cc(-c2cccc(Cl)c2)on1 | 0.3% (inactive)
68 | CC1(C)CC(=O)c2sc(NC(=O)Cc3cccs3)nc2C1 | 0.43% (inactive)
69 | Cn1cccc1/C=C1/SC(=S)N(CC(=O)O)C1=O | 52.3% (active)

Row | SMILES | fluorescence artifact activation
70 | O=C(NCC(=O)N(Cc1cccs1)C(C(=O)NC1CCCCC1)c1ccncc1)c1ccco1 (stereo unspecified) | 0.04% (inactive)
71 | COC(=O)c1c(NC(=O)CN2CCN(c3cccc(Cl)c3)CC2)sc(C)c1C | 0.21% (inactive)
72 | CCOCCc1nnc(NC(=O)COC)s1 | 0.06% (inactive)
73 | Nc1ccc(S(N)(=O)=O)cc1N | 196% (active)
74 | COc1ccc(Cl)cc1-c1nc(SCC(=O)NC(C)C)n[nH]1 | 0.53% (inactive)
75 | Oc1[nH]c2ccccc2c1N=Nc1ccccc1 | 11.6% (inactive)
76 | O=C(O)c1cc(Cl)ccc1-c1ccc(/C=C/c2cc(C(F)(F)F)[nH]c(=O)n2)o1 | 21.8% (active)
77 | CC(=O)c1cc2c(cc1N/C(=N/S(=O)(=O)c1ccc(Br)cc1)c1ccccc1)OCO2 | 0.13% (inactive)
78 | CCc1ccc(C2C(C#N)=C(N)SC(N)=C2C#N)s1 | 0.05% (inactive)
79 | COCCNC(=O)/C(C#N)=C/c1ccc(N2CCOCC2)o1 | -0.05% (inactive)
80 | COc1ccc(C(=O)c2sc3nc(-c4ccccc4)ccc3c2N)cc1 | 21.8% (active)
81 | CN1/C(=C\C(=O)c2ccco2)C(C)(C)c2ccccc21 | -0.02% (inactive)
82 | CCCCC1OC23CCCCC2C(C#N)(C(=N)O3)C1(C#N)C#N (stereo unspecified) | -0.04% (inactive)
83 | CC(=O)c1cc(NC(=O)c2ccc(C)cc2)c(=O)oc1/C=C/N(C)C | 15.6% (active)
84 | Fc1ccc(CNC(=S)NCc2ccc(F)cc2)cc1 | 12.3% (active)
85 | Cc1cc[n+](-c2[nH]c(=O)sc2/C=N/NC([S-])=Nc2ccccc2)cc1C | 0.4% (inactive)
86 | CC(C)C(=O)COc1c2occc2cc2ccc(=O)oc12 | 0.07% (inactive)
87 | CN(C)c1ccc(/C=N/N(CCO)C2=NS(=O)(=O)c3ccccc32)cc1 | 0.26% (inactive)
88 | CCOc1ccc(-n2c(SCC(=O)Nc3ccc(OC)cc3OC)nc3c(c2=O)SCC3)cc1 | 0.76% (inactive)
89 | CC(C)(C)OC(=O)NCCCC[C@@H](C(=O)N1CCN(C(=O)OC(C)(C)C)CC1)n1cc(CCC(=O)O)nn1 | 0.16% (inactive)
90 | Cc1ccc(C(=O)N(C)CC(=O)Nc2cccc(F)c2)cc1S(=O)(=O)N1CCCCC1 | 0.72% (inactive)
91 | CCOc1cccc(NC(=O)/C(C#N)=C\c2cn(CC(=O)O)c3ccccc23)c1 | 0.19% (inactive)
